High-throughput results from PubChem BioAssay.
MC4R barr agon – MC4R agonists recruiting beta-arrestin, primary screen, cell-based, luminescence, agonist arm of biased-ligand search; Melanocortin receptor 4 (Homo sapiens), P32245; U2OS MC4R beta-arrestin complementation; percent of melanotan II response, DMSO zero; activation, % at 8.9 µM; 360,000 tested, 0.98% active; AID 540308, 2011;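 active = activation above a per-plate cutoff, the mean activation of sample wells on that plate plus 3 SD, cut at about 8% in these data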
NTR1 agonist – agonists of human NTR1, primary screen, imaging, U2OS cells, beta-arrestin-GFP, high content; Neurotensin receptor type 1 (Homo sapiens), P30989; NTR1-U2OS beta-arrestin-GFP spot imaging, agonist mode; activation, % at 20 µM; 330,000 tested, 0.17% active;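 active = activation at or above 40% of the spot to cytoplasm intensity ratio, with at least 20 cells analyzed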
MC4R antagonist – MC4R antagonists of cAMP signaling, primary screen, cell-based, TR-FRET, antagonist arm of biased-ligand search; 360,000 tested, 0.48% active; inhibition, % at 6.5 µM; Melanocortin receptor 4 (Homo sapiens), P32245; MC4R-expressing cells, MTII-stimulated cAMP, LANCE TR-FRET; AID 540295, 2011;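 active = inhibition above its plate's cutoff, the mean of tested wells on that plate plus 3 SD, cut at about 29% in these data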
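Assay system: human MC4R-expressing U2OS cells; reagent: Melanotan II stimulation of cells; dosing: 6.5 µM single dose; timing: compound 30 min, challenge 1 h, detection 1 h; signal: TR-FRET cAMP assay; replicates: one well per compound, no replicates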
Rev-erbA mod – modulators of Rev-erb alpha DNA binding, primary screen, biochemical, FITC-DNA, fluorescence polarization, uHTS. Nuclear receptor subfamily 1 group D member 1 (Homo sapiens), P20393. Rev-erbα–FITC-DNA binding, 90 min. activity, % at 10 µM. 370,000 tested, 0.79% active. AID 1259318, 2017;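 active = activity above about 14%, limit read from the data; passing the limit was not always enough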
Target sequence (P20393 whole entry, looked up): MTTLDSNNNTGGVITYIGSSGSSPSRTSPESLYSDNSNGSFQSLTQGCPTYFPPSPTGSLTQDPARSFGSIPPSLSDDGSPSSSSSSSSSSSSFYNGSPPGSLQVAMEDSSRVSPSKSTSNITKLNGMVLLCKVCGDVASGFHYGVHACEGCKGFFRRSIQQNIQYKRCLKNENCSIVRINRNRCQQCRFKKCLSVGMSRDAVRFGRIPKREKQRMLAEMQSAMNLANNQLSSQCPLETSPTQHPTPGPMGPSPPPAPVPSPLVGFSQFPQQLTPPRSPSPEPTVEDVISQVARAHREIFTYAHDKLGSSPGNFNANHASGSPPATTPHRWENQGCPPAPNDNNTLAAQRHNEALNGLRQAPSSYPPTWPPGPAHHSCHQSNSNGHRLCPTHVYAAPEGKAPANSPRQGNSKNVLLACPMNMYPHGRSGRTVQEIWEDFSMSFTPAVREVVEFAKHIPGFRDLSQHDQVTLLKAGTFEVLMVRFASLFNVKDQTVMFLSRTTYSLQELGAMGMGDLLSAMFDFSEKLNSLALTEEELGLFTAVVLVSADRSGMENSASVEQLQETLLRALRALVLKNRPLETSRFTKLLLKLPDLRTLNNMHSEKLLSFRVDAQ
PG9 Ab binder – binders of HIV-1 gp120 antibody PG9, primary screen, biochemical, TR-FRET. TR-FRET gp120-PG9 antibody binding. inhibition, % at 6.7 µM. 360,000 tested, 0.43% active. AID 624416, 2012; in the data active = inhibition above about 8.5%
U2OS cAMP counter – nonselective cAMP signaling inhibitors, parental cells, counter-screen for MC4R biased antagonist project, cell-based, TR-FRET, U2OS, forskolin, triplicate. shares compounds with MC4R antagonist. LANCE TR-FRET. inhibition, % at 6.5 µM. 1,600 tested, 26% active. AID 602193, 2012;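 active = mean inhibition over triplicates above the low-control well mean plus 3 SD, set per campaign, cut at about 13% in these data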;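 note: signal is single emission at 671 nm which falls as cellular cAMP rises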
MC4R antag conf – MC4R cAMP antagonists, retest, confirmation, cell-based, TR-FRET; shares compounds with MC4R antagonist; MC4R-expressing cells, MTII-stimulated cAMP; inhibition, % at 6.5 µM; 1,600 tested, 27% active; in the data active = inhibition above about 29%
Large screens that a line does not name were inactive (follow-up assays come after a bar, where shown). A selection: hits, their analogues and other compounds. The true share with any hit is near 2.5%.

COc1ccccc1C1(CCNC(C)c2cccs2)CCOC(C(C)C)C1 (stereo unspecified)	MC4R antagonist 47 | U2OS cAMP counter inactive | MC4R antag conf 37
CN1CCCCC(NC(=O)c2ccc(F)cc2)C1=O (stereo unspecified)	none (no result: MC4R barr agon, NTR1 agonist, MC4R antagonist)
Fc1cccc(Cn2ccc3ccc(-c4ccc5ccn(Cc6cccc(F)c6)c5c4)cc32)c1	none (no result: MC4R barr agon, NTR1 agonist, MC4R antagonist, PG9 Ab binder)
COC(=O)c1ccc(NC(=O)c2ccc3c(c2)OCO3)cc1	none
Cc1ccc(C)c(NC(=O)COC(=O)c2cccc3c2C(=O)c2ccccc2C3=O)c1	MC4R antagonist 33 | U2OS cAMP counter inactive | MC4R antag conf inactive
CCCCCCc1cc2cc(S(=O)(=O)c3ccc(Cl)cc3)c(=O)oc2cc1O	none
NC(Cc1ccc(C(F)(F)F)cc1)c1csc(Nc2nncc3ccccc23)n1 (stereo unspecified)	MC4R antagonist 35 (no result: NTR1 agonist) | U2OS cAMP counter 21 | MC4R antag conf inactive
CN1C2=N[C@@H](c3ccc4ccccc4c3)CC(=O)N2/C(=C\c2ccccc2)[C@H]1c1ccccc1	none (no result: MC4R barr agon, NTR1 agonist, MC4R antagonist, PG9 Ab binder)
O=C(N[C@H](C(=O)N1CCC[C@H]1C(=O)NC1CCCC1)C1CCCCC1)c1ccco1	none (no result: MC4R barr agon, NTR1 agonist, MC4R antagonist)
Cc1ccc(O)c(NC(=O)c2noc3c2CCCCC3)c1	MC4R antagonist 31 | U2OS cAMP counter inactive | MC4R antag conf inactive
CCCCCCCN(c1ccccc1)[C@@H]1C[C@H]2CCCC(=O)N3CC[C@@H](C1)[C@@H]23	MC4R antagonist 34 (no result: NTR1 agonist) | U2OS cAMP counter inactive | MC4R antag conf 34
COc1ccc(C(=O)Nc2cc(C)c3c(=O)oc4ccccc4c3n2)cc1	none
Cc1nn(-c2ccccc2)c(Cl)c1CN(C(=O)CCl)c1ccc(Cl)cc1	MC4R barr agon 11.4, MC4R antagonist 39.7 (no result: NTR1 agonist) | U2OS cAMP counter inactive | MC4R antag conf 47.0
CCOC(=O)c1ccc(N2C(=O)CC(N3CCN(Cc4ccccc4)CC3)C2=O)cc1 (stereo unspecified)	none
COc1ccc(NC(=O)c2cccc(-n3c(C)ccc3C)c2)c(OC)c1	MC4R antagonist 29 | U2OS cAMP counter inactive | MC4R antag conf inactive
Cc1cc(NS(=O)(=O)c2ccc(NC(=O)c3oc4ccccc4c3C)cc2)no1	MC4R antagonist 29 | U2OS cAMP counter inactive | MC4R antag conf inactive
CC1(C)C(=O)Nc2ccccc2N1C(=O)COC(=O)c1cc(S(=O)(=O)N2CCOCC2)ccc1F	MC4R antagonist 36 | U2OS cAMP counter 17 | MC4R antag conf 46
COC(=O)[C@H](Cc1c[nH]c2ccccc12)NC(=O)NCc1ccc(OC)cc1	MC4R antagonist 37 | U2OS cAMP counter inactive | MC4R antag conf inactive
COc1ccc(CNC(=O)COC(=O)[C@H](Cc2c[nH]c3ccccc23)NC(=O)c2cccs2)cc1	MC4R antagonist 43 | U2OS cAMP counter 22 | MC4R antag conf inactive
CCc1ccc2c(c1)cc(CN(C(=S)Nc1ccccc1)C1CC1)c1nnnn12	none
